Results published in ChEMBL document CHEMBL1154220, “Inhibitors of aldose reductase and formation of advanced glycation end-products in moutan cortex (Paeonia suffruticosa)” (J Nat Prod, 2009).

Columns and labels:
[1] = Inhibition of advanced glycation end product formation after 14 day in phosphate buffer at pH7.4 by spectrofluorimetry; format: physicochemical
How it was run: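 BSA (10 mg/mL stock) in 50 mM phosphate pH 7.4 with 0.02% sodium azide, plus 0.2 M fructose and glucose, incubated with serially diluted samples at 37 °C for 14 days in screw-cap tubes. Aminoguanidine served as reference. Fluorescence read at ex 350/em 450 nm. IC50 from dose-response curves, triplicate, mean ± SE.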

[2] = target: Aldo-keto reductase family 1 member B1 (Rattus norvegicus, UniProt P07943); assay: Inhibition of Sprague-Dawley rat lens aldose reductase by spectrofluorimetry; format: single protein
How it was run: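 Crude enzyme: supernatant of lenses from 8-week-old rats (250-280 g), homogenized in 135 mM Na/K phosphate pH 7.0 with 0.5 mM PMSF and 10 mM 2-mercaptoethanol, spun 14 000 rpm 30 min. NADP converted to fluorophore with NaOH/imidazole at 60 °C for 10 min, read ex 360/em 460 nm. IC50 from dose-response curves, triplicate, mean ± SE.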

SMILES	IC50 [1] [µM]	IC50 [2] [µM]
CCCCO[C@]12C[C@]3(C)OC(O1)[C@]1(COC(=O)c4ccccc4)[C@@H]2C[C@@]31O[C@@H]1O[C@H](CO)[C@@H](O)[C@H](O)[C@H]1O	10.8	36.2
CO[C@H]1O[C@@]2(C)CC(=O)[C@H]3C[C@]2(O[C@@H]2O[C@H](COC(=O)c4ccccc4)[C@@H](O)[C@H](O)[C@H]2O)[C@]13COC(=O)c1ccccc1	> 500	> 50
Cc1cc2c(cc1O)[C@@H](CO)CO2	177	> 50
C[C@@]12C[C@@]3(O)OC(O1)[C@]1(COC(=O)c4ccc(O)cc4)[C@@H]3C[C@@]21O[C@H]1O[C@H](COC(=O)c2ccccc2)[C@@H](O)[C@H](O)[C@H]1O	> 500	> 50
C[C@@]12C[C@@]3(O)OC(O1)[C@]1(COC(=O)c4ccc(O)cc4)[C@@H]3C[C@@]21O[C@@H]1O[C@H](COC(=O)c2ccccc2)[C@@H](O)[C@H](O)[C@H]1O	> 500	> 50
C=C1CC[C@]2(C(=O)O)CC[C@]3(C)C(=CC[C@@H]4[C@@]5(C)CC[C@H](O)[C@@](C)(CO)[C@@H]5CC[C@]43C)[C@@H]2C1	> 500	28.8
CO[C@@]12C[C@@H]3C(=O)[C@@](C)(C1)OC(O2)[C@H]3COC(=O)c1ccccc1	> 500	> 50
O=C(O)CC1(CC(=O)O)CCCC1	–	31.8
C[C@@]12C[C@@]3(O)O[C@@H](O1)[C@]1(COC(=O)c4ccccc4)[C@@H]3C[C@]12O[C@@H]1O[C@H](COC(=O)c2ccccc2)[C@@H](O)[C@H](O)[C@H]1O [BENZOYLPAEONIFLORIN]	> 500	> 50
C[C@@]12C[C@@]3(O)O[C@@H](O1)[C@]1(COC(=O)c4ccccc4)[C@@H]3C[C@]12O[C@@H]1O[C@H](COC(=O)c2cc(O)c(O)c(O)c2)[C@@H](O)[C@H](O)[C@H]1O [GALLOYLPAEONIFLORIN]	11.3	44.6
C[C@@]12C[C@@]3(O)OC(O1)[C@]1(COC(=O)c4ccccc4)[C@@H]3C[C@@]21O[C@@H]1O[C@H](COC(=O)c2ccc(O)cc2)[C@@H](O)[C@H](O)[C@H]1O [NUDANPINOSIDE H]	> 500	> 50
C[C@@]12C[C@@]3(O)O[C@@H](O1)[C@]1(COC(=O)c4ccc(O)cc4)[C@H]3C[C@@]12O[C@@H]1O[C@H](CO)[C@@H](O)[C@H](O)[C@H]1O [OXYPAEONIFLORIN]	> 500	> 50
C[C@@]12CC(=O)[C@H]3C[C@]1(O)O[C@H](O2)[C@@H]3COC(=O)c1ccccc1 [PAEONIFLORIGENONE]	> 500	> 50
C[C@@]12C[C@@]3(O)O[C@@H](O1)[C@]1(COC(=O)c4ccccc4)[C@H]3C[C@@]12O[C@@H]1O[C@H](CO)[C@@H](O)[C@H](O)[C@H]1O [PAEONIFLORIN]	> 500	> 50
COc1ccc(C(C)=O)c(O[C@@H]2O[C@H](CO[C@@H]3OC[C@H](O)[C@H](O)[C@H]3O)[C@@H](O)[C@H](O)[C@H]2O)c1 [PAEONOLIDE]	> 500	> 50
COc1ccc(C(C)=O)c(O)c1 [PAEONOL]	> 500	> 50
CC1(C)[C@@H](O)CC[C@]2(C)[C@H]3C=CC4=C(O)C(=O)C(=O)[C@@]4(C)[C@]3(C)CC[C@@H]12 [PALBINONE]	> 500	11.4
N=C(N)NN [PIMAGEDINE]	1030	–
